Values after ≈ are worked out from the molar mass of the structure shown.
How the values were obtained:
[1] = Clearance in mouse at 1 mg/kg,iv; type: ADME, organism-based; conditions: in vivo
Summary of the method: (§1)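 CD-1 mice. Single iv dose of 1 mg/kg. Clearance and half-life are derived from plasma concentration-time data.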

[2] = Microsomal stability in human liver microsomes assessed as clearance; type: ADME, Microsome; conditions: read-out: CLH
[3] = Cmax in Beagle dog at 2 mg/kg,po; type: ADME, organism-based, Canis lupus familiaris; design: dose 2 mg/kg, route po; conditions: in vivo
[4] = Toxicity in Beagle dog assessed as effect on electrocardiogram at 200 mg/kg,po; type: organism-based, Canis lupus familiaris; conditions: in vivo
Summary of the method: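 14-day GLP toxicology study in Beagle dogs; oral dosing once daily at 200 mg/kg, given in parallel with the reference drug. ECG recorded daily to detect qualitative changes and QTc interval prolongation.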

[5] = system: Mycobacterium tuberculosis; assay: Antimycobacterial activity against Mycobacterium tuberculosis H37Rv assessed as mycobacterial growth inhibition by low oxygen recovery assay; type: functional
Summary of the method: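 M. tuberculosis H37Rv under hypoxic conditions, low-oxygen recovery assay (LORA) following Cho et al. Read-out is MIC.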

[6] = Clearance in Sprague-Dawley rat at 1 mg/kg,iv; type: ADME, organism-based; conditions: in vivo
Summary of the method: (§2)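 SD rats. Single iv dose of 1 mg/kg. Clearance and half-life are derived from plasma concentration-time data.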

[7] = Plasma protein binding in human assessed as bound fraction; type: ADME, cell-free; conditions: read-out: PPB
Cytochrome P450 3A4 = Cytochrome P450 3A4 (Homo sapiens, UniProt P08684); assay: Inhibition of CYP3A4 (unknown origin); type: ADME
Chain of Cytochrome P450 3A4 (P08684 whole entry, canonical isoform): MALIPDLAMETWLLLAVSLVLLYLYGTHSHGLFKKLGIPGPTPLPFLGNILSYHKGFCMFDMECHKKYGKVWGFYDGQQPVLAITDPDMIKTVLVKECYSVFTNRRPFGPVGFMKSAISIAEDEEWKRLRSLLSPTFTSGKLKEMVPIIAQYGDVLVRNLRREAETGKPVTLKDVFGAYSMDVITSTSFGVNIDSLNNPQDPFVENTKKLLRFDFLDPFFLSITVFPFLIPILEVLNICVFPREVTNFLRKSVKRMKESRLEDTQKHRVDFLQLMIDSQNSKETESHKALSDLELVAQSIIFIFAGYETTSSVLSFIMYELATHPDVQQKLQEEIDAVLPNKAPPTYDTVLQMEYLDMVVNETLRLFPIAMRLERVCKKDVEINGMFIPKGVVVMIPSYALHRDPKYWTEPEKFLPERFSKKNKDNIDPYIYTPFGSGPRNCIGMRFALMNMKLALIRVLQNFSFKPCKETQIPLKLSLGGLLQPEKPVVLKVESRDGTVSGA
Summary of the method: (§3)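 Each CYP isoform screened for inhibition at a single test concentration of 10 μM.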

Cytochrome P450 2C19 = Cytochrome P450 2C19 (Homo sapiens, UniProt P33261); assay: Inhibition of CYP2C19 (unknown origin); type: ADME; summary of the method: as §3
Chain of Cytochrome P450 2C19 (P33261 whole entry): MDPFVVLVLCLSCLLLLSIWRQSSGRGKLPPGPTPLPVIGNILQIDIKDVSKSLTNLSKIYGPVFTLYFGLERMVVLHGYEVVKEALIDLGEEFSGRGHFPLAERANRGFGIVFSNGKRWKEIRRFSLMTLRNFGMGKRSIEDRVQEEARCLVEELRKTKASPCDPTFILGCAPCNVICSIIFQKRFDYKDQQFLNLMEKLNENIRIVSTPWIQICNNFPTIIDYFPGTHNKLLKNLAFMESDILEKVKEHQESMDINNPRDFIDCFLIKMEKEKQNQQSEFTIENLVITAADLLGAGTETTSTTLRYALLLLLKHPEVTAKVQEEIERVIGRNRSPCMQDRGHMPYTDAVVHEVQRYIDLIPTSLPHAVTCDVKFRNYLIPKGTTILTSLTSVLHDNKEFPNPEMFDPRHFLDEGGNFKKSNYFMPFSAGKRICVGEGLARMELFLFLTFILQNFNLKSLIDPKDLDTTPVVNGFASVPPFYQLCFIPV

[8] = Oral bioavailability in Sprague-Dawley rat at 5 mg/kg; type: ADME, organism-based; conditions: in vivo
[9] = Ratio of drug concentration in CD-1 mouse lung to plasma at 6.25 mg/kg,po measured after 96 hrs; type: ADME, organism-based
Summary of the method: (§4)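 Tissue distribution study in CD-1 mice (6.25 mg/kg oral) and SD rats (5.0 mg/kg oral). Lung concentration (ng/g) and plasma concentration (ng/mL) measured 96 h after dosing. Lung/plasma ratio is lung concentration divided by plasma concentration.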

[10] = Volume of distribution at steady state in mouse at 1 mg/kg,iv; type: ADME, organism-based; conditions: in vivo, read-out: Vdss
Summary of the method: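 PK in CD-1 mice at 1 mg/kg iv and 6.25 mg/kg po. Vd, CL and t1/2 taken from the iv arm; Cmax, AUC0-last and F% taken from the oral arm.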

[11] = Microsomal stability in mouse liver microsomes assessed as clearance; type: ADME, Microsome; conditions: read-out: CLH
[12] = Drug concentration in Sprague-Dawley rat plasma at 5 mg/kg,po measured after 96 hrs; type: ADME, organism-based; summary of the method: as §4
[13] = Efflux ratio of apparent permeability across basolateral to apical over apical to basolateral membrane in dog MDCK cells; type: ADME, cell-based, Canis lupus familiaris
[14] = Oral bioavailability in Beagle dog at 2 mg/kg; type: ADME, organism-based, Canis lupus familiaris; conditions: in vivo
[15] = Volume of distribution at steady state in Sprague-Dawley rat at 1 mg/kg,iv; type: ADME, organism-based; conditions: in vivo, read-out: Vdss
Summary of the method: (§5)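 PK in SD rats (1 mg/kg iv, 5.0 mg/kg po) and Beagle dogs (0.5 mg/kg iv, 2.0 mg/kg po). Vd taken from the iv arm, alongside CL and t1/2. Cmax and AUC0-last taken from the oral arm; F% calculated.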

[16] = Ratio of drug concentration in Sprague-Dawley rat lung to plasma at 5 mg/kg,po measured after 96 hrs; type: ADME, organism-based; summary of the method: as §4
[17] = AUC in Sprague-Dawley rat at 200 mg/kg,po measured after 14 days; type: ADME, organism-based; design: dose 200 mg/kg, time 14 day, route po; conditions: in vivo
Summary of the method: (§6)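 14-day pilot toxicology study in rats, 8 males and 8 females per dose level. Daily oral dosing, with 200 mg/kg as the high dose. Drug exposure is reported as AUC in µM·h.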

[18] = Half life in Sprague-Dawley rat at 1 mg/kg,iv; type: ADME, organism-based; conditions: in vivo; summary of the method: as §2
[19] = Apparent permeability across apical side to basolateral side in dog MDCK cells; type: ADME, cell-based, Canis lupus familiaris
[20] = Oral bioavailability in mouse at 6.25 mg/kg; type: ADME, organism-based; conditions: in vivo
[21] = Cmax in mouse at 6.25 mg/kg,po; type: ADME, organism-based; design: dose 6.25 mg/kg, route po; conditions: in vivo
Cytochrome P450 2C9 = Cytochrome P450 2C9 (Homo sapiens, UniProt P11712); assay: Inhibition of CYP2C9 (unknown origin); type: ADME; summary of the method: as §3
Chain of Cytochrome P450 2C9 (P11712 whole entry): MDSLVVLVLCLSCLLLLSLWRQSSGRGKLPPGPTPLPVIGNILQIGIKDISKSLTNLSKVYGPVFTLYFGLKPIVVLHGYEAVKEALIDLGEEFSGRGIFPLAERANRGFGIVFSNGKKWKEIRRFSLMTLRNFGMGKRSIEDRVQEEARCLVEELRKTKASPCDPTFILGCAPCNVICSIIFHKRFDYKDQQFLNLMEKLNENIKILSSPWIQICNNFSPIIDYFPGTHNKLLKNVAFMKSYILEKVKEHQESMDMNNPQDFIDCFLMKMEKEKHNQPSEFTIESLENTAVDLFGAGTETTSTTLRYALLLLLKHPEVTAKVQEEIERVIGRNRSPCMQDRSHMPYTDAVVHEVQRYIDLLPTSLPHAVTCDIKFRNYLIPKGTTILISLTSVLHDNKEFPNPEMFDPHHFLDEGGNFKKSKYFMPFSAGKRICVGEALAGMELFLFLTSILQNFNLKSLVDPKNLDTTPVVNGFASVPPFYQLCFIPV

[22] = system: Mycobacterium tuberculosis; assay: Antimycobacterial activity against Mycobacterium tuberculosis H37Rv assessed as mycobacterial growth inhibition by microplate alamar blue assay; type: functional
Summary of the method: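 M. tuberculosis H37Rv under normoxic conditions, microplate alamar blue assay (MABA) following Cho et al. Read-out is MIC.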

[23] = Volume of distribution at steady state in Beagle dog at 0.5 mg/kg,iv; type: ADME, organism-based, Canis lupus familiaris; conditions: in vivo, read-out: Vdss; summary of the method: as §5
[24] = system: Mycobacterium tuberculosis; assay: Antimycobacterial activity against drug-sensitive Mycobacterium tuberculosis assessed as mycobacterial growth inhibition; type: functional
[25] = Drug concentration in Sprague-Dawley rat lung at 5 mg/kg,po measured after 96 hrs; type: ADME, organism-based; conditions: read-out: Ct; summary of the method: as §4
[26] = Drug concentration in CD-1 mouse lung at 6.25 mg/kg,po measured after 96 hrs; type: ADME, organism-based; conditions: read-out: Ct; summary of the method: as §4
[27] = Drug concentration in CD-1 mouse plasma at 6.25 mg/kg,po measured after 96 hrs; type: ADME, organism-based; summary of the method: as §4
Cytochrome P450 2D6 = Cytochrome P450 2D6 (Homo sapiens, UniProt P10635); assay: Inhibition of CYP2D6 (unknown origin); type: ADME; summary of the method: as §3
Chain of Cytochrome P450 2D6 (P10635 whole entry): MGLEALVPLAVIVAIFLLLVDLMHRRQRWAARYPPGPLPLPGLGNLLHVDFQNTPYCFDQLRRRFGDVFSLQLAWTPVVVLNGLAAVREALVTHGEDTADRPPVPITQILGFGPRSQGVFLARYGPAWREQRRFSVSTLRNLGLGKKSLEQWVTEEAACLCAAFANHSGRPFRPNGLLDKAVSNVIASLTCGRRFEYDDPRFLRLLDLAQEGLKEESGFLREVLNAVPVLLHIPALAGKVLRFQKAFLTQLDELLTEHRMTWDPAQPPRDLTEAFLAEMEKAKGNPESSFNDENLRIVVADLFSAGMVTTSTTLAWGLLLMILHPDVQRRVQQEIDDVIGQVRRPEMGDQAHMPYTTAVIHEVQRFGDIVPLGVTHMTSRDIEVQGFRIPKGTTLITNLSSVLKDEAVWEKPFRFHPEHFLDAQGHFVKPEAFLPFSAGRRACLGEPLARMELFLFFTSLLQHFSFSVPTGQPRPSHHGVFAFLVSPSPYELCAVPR

Cytochrome P450 1A2 = target: T1, Cytochrome P450 1A2 (Homo sapiens, UniProt P05177); assay: Inhibition of CYP1A2 (unknown origin); type: ADME; summary of the method: as §3
T1 sequence (P05177 whole entry): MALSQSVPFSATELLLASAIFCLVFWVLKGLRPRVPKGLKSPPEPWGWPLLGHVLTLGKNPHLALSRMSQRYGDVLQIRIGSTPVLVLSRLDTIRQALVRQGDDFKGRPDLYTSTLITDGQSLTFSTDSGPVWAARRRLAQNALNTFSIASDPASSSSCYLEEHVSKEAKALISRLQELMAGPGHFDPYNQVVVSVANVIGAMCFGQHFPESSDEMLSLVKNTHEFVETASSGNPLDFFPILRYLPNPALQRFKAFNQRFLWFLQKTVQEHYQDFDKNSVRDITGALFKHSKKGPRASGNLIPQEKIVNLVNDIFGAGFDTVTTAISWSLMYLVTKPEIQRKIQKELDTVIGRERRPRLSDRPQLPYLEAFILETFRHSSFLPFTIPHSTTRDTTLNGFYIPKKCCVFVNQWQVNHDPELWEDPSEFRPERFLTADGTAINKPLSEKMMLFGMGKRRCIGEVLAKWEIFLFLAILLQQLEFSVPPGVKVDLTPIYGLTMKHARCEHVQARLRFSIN

[28] = Cmax in Sprague-Dawley rat at 5 mg/kg,po; type: ADME, organism-based; design: dose 5 mg/kg, route po; conditions: in vivo
[29] = AUC (0 to last) in Sprague-Dawley rat at 5 mg/kg,po; type: ADME, organism-based; design: time 0 - last, dose 5 mg/kg, route po; conditions: in vivo
[30] = AUC (0 to last) in Beagle dog at 2 mg/kg,po; type: ADME, organism-based, Canis lupus familiaris; design: time 0 - last, dose 2 mg/kg, route po; conditions: in vivo
[31] = Plasma protein binding in rat assessed as bound fraction; type: ADME, cell-free; conditions: read-out: PPB
[32] = Toxicity in Sprague-Dawley rat assessed as death at 200 mg/kg,po measured after 14 days; type: organism-based; conditions: in vivo, 336 h, time 14 day
Summary of the method: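 14-day pilot oral toxicology study in rats, 8 males and 8 females per dose level. Dosing once daily at 30, 100 and 200 mg/kg, with the reference drug at 200 mg/kg. Deaths counted over the 14 days; drug exposure (AUC) recorded in the high-dose groups.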

[33] = Half life in Beagle dog at 0.5 mg/kg,iv; type: ADME, organism-based, Canis lupus familiaris; conditions: in vivo
Summary of the method: (§7)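 Beagle dogs. Single iv dose of 0.5 mg/kg. Clearance and half-life are derived from plasma concentration-time data.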

[34] = target: Voltage-gated inwardly rectifying potassium channel KCNH2 (Homo sapiens, UniProt Q12809); assay: Inhibition of human ERG; type: toxicity
Chain of Voltage-gated inwardly rectifying potassium channel KCNH2 (Q12809 whole entry): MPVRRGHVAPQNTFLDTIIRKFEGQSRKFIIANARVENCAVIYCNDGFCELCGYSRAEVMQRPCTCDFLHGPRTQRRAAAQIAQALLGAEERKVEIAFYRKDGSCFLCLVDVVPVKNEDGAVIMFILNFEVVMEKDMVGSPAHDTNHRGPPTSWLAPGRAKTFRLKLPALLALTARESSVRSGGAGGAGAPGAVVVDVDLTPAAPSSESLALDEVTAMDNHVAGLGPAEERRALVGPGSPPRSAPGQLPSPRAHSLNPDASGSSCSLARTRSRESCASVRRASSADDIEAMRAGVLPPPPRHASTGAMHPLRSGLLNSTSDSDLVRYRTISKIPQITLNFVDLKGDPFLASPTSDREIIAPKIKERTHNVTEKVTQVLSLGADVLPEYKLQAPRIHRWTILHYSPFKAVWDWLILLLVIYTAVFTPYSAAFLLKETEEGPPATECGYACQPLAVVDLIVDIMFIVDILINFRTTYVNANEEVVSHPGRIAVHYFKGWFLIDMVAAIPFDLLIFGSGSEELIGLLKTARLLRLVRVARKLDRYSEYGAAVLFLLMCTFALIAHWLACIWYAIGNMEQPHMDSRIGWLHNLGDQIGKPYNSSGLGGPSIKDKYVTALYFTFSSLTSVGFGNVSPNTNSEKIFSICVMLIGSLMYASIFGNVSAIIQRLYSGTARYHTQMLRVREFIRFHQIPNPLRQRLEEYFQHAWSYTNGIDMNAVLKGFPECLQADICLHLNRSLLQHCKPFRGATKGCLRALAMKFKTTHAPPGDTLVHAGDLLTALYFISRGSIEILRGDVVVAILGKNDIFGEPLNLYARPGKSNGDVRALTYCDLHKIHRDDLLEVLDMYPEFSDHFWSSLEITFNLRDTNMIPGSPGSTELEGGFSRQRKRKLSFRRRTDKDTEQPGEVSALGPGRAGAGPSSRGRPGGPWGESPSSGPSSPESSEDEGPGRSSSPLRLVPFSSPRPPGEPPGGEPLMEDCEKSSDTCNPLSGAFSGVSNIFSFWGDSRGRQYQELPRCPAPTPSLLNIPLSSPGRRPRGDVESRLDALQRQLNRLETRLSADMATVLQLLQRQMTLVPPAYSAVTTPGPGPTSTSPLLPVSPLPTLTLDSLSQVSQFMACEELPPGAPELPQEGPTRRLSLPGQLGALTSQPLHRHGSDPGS

[35] = Half life in mouse at 1 mg/kg,iv; type: ADME, organism-based; conditions: in vivo; summary of the method: as §1
[36] = Cytotoxicity against human HeLa cells; type: toxicity, cell-based
[37] = Clearance in Beagle dog at 0.5 mg/kg,iv; type: ADME, organism-based, Canis lupus familiaris; conditions: in vivo; summary of the method: as §7
[38] = AUC (0 to last) in mouse at 6.25 mg/kg,po; type: ADME, organism-based; design: time 0 - last, dose 6.25 mg/kg, route po; conditions: in vivo
[39] = Microsomal stability in rat liver microsomes assessed as clearance; type: ADME, Microsome; conditions: read-out: CLH
[40] = Cytotoxicity against African green monkey Vero cells; type: toxicity, cell-based; conditions: chlorocebus sabaeus
[41] = Apparent permeability across basolateral side to apical side in dog MDCK cells; type: ADME, cell-based, Canis lupus familiaris
[42] = AUC in Sprague-Dawley rat at 200 mg/kg,po measured after 12 days; type: ADME, organism-based; design: time 12 day, dose 200 mg/kg, route po; conditions: in vivo; summary of the method: as §6
[43] = Toxicity in Sprague-Dawley rat assessed as death at 200 mg/kg,po measured after 12 days; type: organism-based; conditions: in vivo, 288 h, time 12 day

SMILES: COc1nc(-c2ccc(Cl)cc2)ccc1[C@@H](c1ccccc1)[C@@](O)(CCN(C)C)c1cccc2ccccc12
- clearance [1]: 3.59 mL/min/kg
- microsomal CLint [2]: 39.4 µL/min/mg
- Cmax [3]: 390 ng/mL
- Activity [4]: Non-Toxic
- MIC [5]: 0.56 µg/mL (≈ 1.04 µM)
- clearance [6]: 8.25 mL/min/kg
- fraction unbound [7]: < 0.01
- IC50 (Cytochrome P450 3A4): > 10 µM
- IC50 (Cytochrome P450 2C19): > 10 µM
- bioavailability [8]: 36.7%
- Kp at 96 h [9]: 33.7
- Vd [10]: 10.4 L/kg
- microsomal CLint [11]: 71.3 µL/min/mg
- concentration at 96 h [12]: 4.74 ng/mL
- efflux ratio [13]: 2.54
- bioavailability [14]: 58.9%
- Vd [15]: 9.2 L/kg
- Kp at 96 h [16]: 71.1
- AUC at 336 h [17]: 248 µM·h
- half-life [18]: 25.6 h
- Papp A→B [19]: 0.04 ×10⁻⁶ cm/s
- bioavailability [20]: 40.7%
- Cmax [21]: 503 ng/mL
- IC50 (Cytochrome P450 2C9): > 10 µM
- MIC [22]: 0.08 µg/mL (≈ 0.149 µM)
- Vd [23]: 6.04 L/kg
- MIC50 [24]: 0.083 µg/mL (≈ 0.155 µM)
- MIC90 [24]: 0.152 µg/mL (≈ 0.283 µM)
- concentration at 96 h [25]: 337 ng/g
- concentration at 96 h [26]: 857 ng/g
- concentration at 96 h [27]: 25.4 ng/mL
- IC50 (Cytochrome P450 2D6): > 10 µM
- IC50 (Cytochrome P450 1A2): > 10 µM
- Cmax [28]: 328 ng/mL
- AUC(0-t) [29]: 4080 ng·h/mL
- AUC(0-t) [30]: 8500 ng·h/mL
- fraction unbound [31]: < 0.01
- Activity [32]: Toxic
- half-life [33]: 56.2 h
- IC50 [34]: > 30 µM
- half-life [35]: 46.3 h
- CC50 [36]: > 64 µg/mL
- clearance [37]: 2.04 mL/min/kg
- AUC(0-t) [38]: 10200 ng·h/mL
- microsomal CLint [39]: 45.7 µL/min/mg
- CC50 [40]: > 50 µg/mL
- Papp B→A [41]: 0.11 ×10⁻⁶ cm/s

SMILES: COc1nc2ccc(Br)cc2cc1[C@@H](c1ccccc1)[C@@](O)(CCN(C)C)c1cccc2ccccc12 [BEDAQUILINE]
- Activity [4]: 10%
- MIC [5]: < 0.2 µg/mL
- fraction unbound [7]: < 0.01
- IC50 (Cytochrome P450 2C19): > 10 µM
- Kp at 96 h [9]: 29.6
- concentration at 96 h [12]: 1.52 ng/mL
- Kp at 96 h [16]: 38.7
- Papp A→B [19]: 0.06 ×10⁻⁶ cm/s
- IC50 (Cytochrome P450 2C9): > 10 µM
- AUC at 288 h [42]: 109 µM·h
- MIC [22]: 0.03 µg/mL (≈ 0.054 µM)
- MIC50 [24]: 0.029 µg/mL (≈ 0.0522 µM)
- MIC90 [24]: 0.043 µg/mL (≈ 0.0774 µM)
- concentration at 96 h [25]: 58.8 ng/g
- concentration at 96 h [26]: 135 ng/g
- Activity [43]: Toxic
- concentration at 96 h [27]: 4.56 ng/mL
- IC50 (Cytochrome P450 2D6): > 10 µM
- IC50 (Cytochrome P450 1A2): > 10 µM
- fraction unbound [31]: < 0.01
- CC50 [36]: > 64 µg/mL
- CC50 [40]: > 50 µg/mL
- Papp B→A [41]: 0.09 ×10⁻⁶ cm/s
